RGS4 pot – RGS4 potentiation or activation. 310,000 tested, 0.92% active. B-score at 10 µM. HEK293 M3R/inducible RGS4, carbachol calcium flux Fluo4; hits give low values;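 active means B-score of the integrated calcium signal more than 4 SD below the library mean, with starting fluorescence not abnormally high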;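 further: negative B-score means reduced calcium response which marks RGS4 activation or potentiation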
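Test system: HEK293 cells with stable M3R and inducible RGS4; also added: carbachol at ECmax as muscarinic agonist stimulus; schedule: dye loading 30 min 37 °C, buffer rest 30 min RT; technique: kinetic calcium fluorescence imaging with Fluo4-AM dye, 2 µM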
MrgX1 agonist – agonists of human MrgX1 receptor | B-score at 10 µM | 310,000 tested, 0.44% active | AID 588627 | MrgX1-HEK293 cells, Fluo-4 calcium fluorescence, agonist mode; hits give high values;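 active means calcium response B-score plate-corrected fluorescence ratio at least 3 library SD, with starting fluorescence B-score inside 5 SD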
Target sequence (Q96LB2 whole entry, looked up): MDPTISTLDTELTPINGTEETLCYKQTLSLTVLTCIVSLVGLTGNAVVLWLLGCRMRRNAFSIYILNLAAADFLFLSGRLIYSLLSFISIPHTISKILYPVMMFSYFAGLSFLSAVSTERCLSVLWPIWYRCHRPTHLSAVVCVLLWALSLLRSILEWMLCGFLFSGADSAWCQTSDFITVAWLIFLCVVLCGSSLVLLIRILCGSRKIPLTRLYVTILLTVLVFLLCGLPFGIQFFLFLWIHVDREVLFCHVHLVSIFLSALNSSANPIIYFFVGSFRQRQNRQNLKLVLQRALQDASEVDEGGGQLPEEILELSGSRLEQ
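Material: HEK293 cells stably expressing human MrgX1 receptor | Quantity: 15,000 cells per well | Times: Cells plated overnight, dye loaded 0.5 h 37 °C, 0.5 h room temperature | Measured by: Kinetic Fluo-4 NW fluorescence of intracellular calcium | Control set: Positive and negative controls per plate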
MrgX1 antag – antagonists of human MrgX1 receptor. MRGX1-HEK293 calcium flux, Fluo-4, BAM8-22 antagonism; hits give low values. B-score at 10 µM. 310,000 tested, 1.3% active;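 active means calcium-response B-score plate-corrected more than 3 library SD below zero, starting fluorescence within 5 deviations, no agonist response on first addition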;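 further: peak minus trough fluorescence over baseline after final BAM8-22 challenge near maximal dose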
MrgX1 PAM – human MrgX1 positive allosteric modulation, primary screen. MrgX1-HEK293, Fluo-4 calcium flux, FDSS; hits give high values. Q96LB2. 310,000 tested, 0.63% active. B-score at 10 µM;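 active means plate-corrected calcium response at least 3 library SD above typical, normal starting fluorescence, not activating the receptor alone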;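 further: compound read alongside a low EC10 to EC30 dose of BAM8-22 agonist; peak minus trough fluorescence over baseline measured at the second addition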
RGS4 inh – human RGS4 inhibition. P49798. HEK293 M3R/RGS4 inducible, Fluo-4 calcium flux; hits give high values; triggered by carbachol at its EC20. B-score at 10 µM. 310,000 tested, 0.45% active. AID 463165;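 active means B-score, a plate-corrected calcium signal, over three deviations above library mean, with baseline fluorescence within five deviations of library mean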;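 further: RGS4 expression induced by doxycycline in cells with stable M3 receptor; B-score is computed from the integrated fluorescence ratio over baseline after carbachol; higher B-score means a larger calcium signal and so more RGS4 inhibition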
Target sequence (P49798 whole entry, looked up): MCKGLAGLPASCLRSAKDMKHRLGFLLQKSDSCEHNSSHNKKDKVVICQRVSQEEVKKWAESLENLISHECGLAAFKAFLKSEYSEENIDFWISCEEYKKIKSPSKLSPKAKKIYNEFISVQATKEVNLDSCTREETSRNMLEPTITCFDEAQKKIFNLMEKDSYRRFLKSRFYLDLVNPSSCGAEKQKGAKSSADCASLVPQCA
Kir21 inh – Kir2.1 (mouse) channel inhibition; P35561; HEK293-Kir2.1, FluxOR thallium flux fluorescence; hits give low values; B-score at 10 µM; 310,000 tested, 0.85% active; AID 1672;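 active means fluorescence ratio B-score at or below minus 3 SD of library scores, with starting-brightness B-score within 2 SD, cut at about -4.2 in these data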;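 further: channel flux triggered by added potassium and thallium sulfate stimulus; B-score of peak minus minimum fluorescence over baseline after thallium stimulus; more negative B-score means stronger Kir2.1 block with less thallium influx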
The depositor's hits bear a star; i = inactive; . = not tested or not shown. Hits are enriched below; roughly 4.1% of the tested compounds scored in any of these assays.

SMILES	RGS4 pot	MrgX1 agonist	MrgX1 antag	MrgX1 PAM	RGS4 inh	Kir21 inh
CC1CCC(C(C)C)C(OP(=O)(c2ccc(N(C)C)cc2)C(O)c2cccnc2)C1 (centres undefined)	i	i	-8.7*	i	i	0.13
CS/C(=N/S(=O)(=O)c1ccc(C)cc1)c1ccccc1	i	i	i	i	i	-10.1*
O=C(O)C1=C[C@@H](C2CCCCC2)C[C@@H](OCc2ccc(CO)cc2)O1	i	i	i	i	i	0.15
COc1ccc(N(CC(=O)NCCSC2CCCCC2)S(=O)(=O)c2ccccc2)cc1OC	i	i	i	i	i	-0.12
Cc1ccc(NC(=O)c2cc3cc(OC(F)(F)F)ccc3[nH]2)cc1	i	i	i	i	i	0.15
O=C(Nc1cccc(-c2csc(Nc3ccccc3)n2)c1)c1ccccc1	-7.34*	i	i	i	i	1.47
COc1ccc(-c2csc3ncnc(N4CCN(c5ccccc5[N+](=O)[O-])CC4)c23)cc1	-7.35*	i	i	i	i	0.65
Cc1cc(C)nc(SCc2nnc(SCC(=O)N3CCCc4ccccc43)n2C)n1	i	i	i	i	i	0.84
O=C(Cn1nnc2ccccc21)OCC(=O)c1ccc(Cl)c(Cl)c1	i	i	i	i	i	-0.03
Cc1ccc(Cl)cc1N1CCN(C(=O)c2cc3c(=O)n(C)c4ccccc4c3n2C)CC1	-7.17*	i	i	i	i	-0.74
Fc1ccc(CNC(=S)NCc2cccc(Cl)c2)cc1	i	i	i	i	i	-4.37*
CCC(C(=O)NCCC1=CCCCC1)c1ccccc1 (centres undefined)	i	i	i	i	i	-5.64*
Clc1cccc(Cl)c1CO/N=C/c1cccs1	i	i	i	i	i	1.18
Cc1c(NC(=O)CC2NC(=O)NC2=O)c(=O)n(-c2ccccc2)n1C (centres undefined)	i	i	i	i	i	-0.14
Cc1oc(-c2ccc(Cl)cc2)nc1CN1CCC(C(=O)NCCCN2CCOCC2)CC1	i	i	i	i	i	-4.57*
Cc1nn(C)cc1CNC(=O)c1cc2n(n1)C(C(F)(F)F)CC(c1cccs1)N2 (centres undefined)	i	i	i	i	i	-0.33
COc1ccc(N(C(=O)Cc2cccs2)C(C(=O)NC2CCCC2)c2ccncc2)cc1OC (centres undefined)	i	i	i	i	i	-0.79
COc1ccc(CCN2CCCC(CN(C)Cc3cc(OC)c(OC)c(OC)c3)C2)cc1 (centres undefined)	i	i	i	i	i	1.17
Cc1c(CCO)c(=O)[nH]n1S(=O)(=O)c1ccc(Cl)cc1Cl	i	i	i	i	i	-2.96
COc1cc(/C=N/N=C(N)N)ccc1OCc1ccc(Cl)cc1	i	29.8*	i	i	i	-8.19*
CCCc1cc(-c2nc(N)ncc2-c2csc(C)n2)c(O)cc1OC	i	i	i	i	i	-6.39*
Cc1ccc(S(=O)(=O)C(C)C(=O)c2ccc3c(c2)OCCO3)cc1 (centres undefined)	i	i	i	i	i	-4.27*
COc1ccc(C2=NN(C(=O)C(O)c3ccccc3)C(O)(C(F)(F)F)C2)cc1 (centres undefined)	i	29.4*	i	i	i	-1.36
Cc1csc(NC(=O)C(C)Oc2ccc(Br)cc2)n1 (centres undefined)	i	i	i	i	i	-4.96*
COc1cc(C(=O)N/N=C/c2sccc2C)cc(OC)c1OC	i	.	.	.	i	1.77
SMILES	RGS4 pot	MrgX1 agonist	MrgX1 antag	MrgX1 PAM	RGS4 inh	Kir21 inh
CN1CCN(C2Cc3cc(F)ccc3Sc3ccc(Cl)cc32)CC1 (centres undefined)	-8.27*	i	i	i	i	-1.8
COc1ccc(Cn2c(=O)oc3ccc(C)cc32)cc1	i	i	i	i	i	0.15
O=C(/C(=C/c1cccnc1)n1ccnc1)c1ccc(Cl)cc1Cl	i	33*	i	i	i	-3.13
CCn1c(=O)c(C(=O)NNC(=O)c2ccccc2F)c(O)c2ccccc21	-8.66*	114*	i	i	i	0.53
COc1ccc(CCNC(=O)c2ccc3c(c2)NC(=O)C(CSCc2cc(C)ccc2C)N3)cc1OC (centres undefined)	i	27.5*	i	i	i	1.86
O=C(C[n+]1cc(-c2ccc(Cl)cc2)n2c1CCCCC2)c1ccccc1	i	i	i	i	i	-0.23
O=C(Nc1ccc(N2CCCC2)cc1)c1cccc(Cl)c1	i	i	i	i	i	-1.95
CCN1CCN(c2ncnc3c2sc(=S)n3-c2ccccc2)CC1	i	i	i	i	i	0.75
N#CC(c1nc2ccccc2nc1N1CCOCC1)S(=O)(=O)c1ccccc1 (centres undefined)	i	i	i	i	i	-0.03
Cc1ccc2nc(N(CCCN(C)C)C(=O)c3cc(-c4cccs4)nc4ccccc34)sc2c1	-7.76*	i	i	i	i	-1.16
COC(=O)CCC(=O)OC1(C)C(=O)C2=CN(Cc3ccc(OC)cc3)C(c3ccc(OC)cc3)=CC2=C(Br)C1=O (centres undefined)	i	i	-4.86*	i	i	0.41
CCN(Cc1ccccc1)C(=O)c1oc2ccc(S(=O)(=O)N3CCOCC3)cc2c1C	i	i	i	i	i	-0.6
CCc1ccc(OCCCCN(C)Cc2ccccc2)cc1	i	i	i	i	i	-6.11*
O=C(Cc1c(F)c(F)c(F)c(F)c1F)Nc1nc(-c2ccccc2)cs1	-7.07*	i	i	i	i	0.72
O=C(O)/C=C/c1cn(-c2ccccc2)nc1-c1ccc(-c2ccc([N+](=O)[O-])cc2)o1	i	i	-4.56*	i	i	0.03
Cc1c(N(C(=O)Nc2ccccc2)C2=NCC(C)S2)c(=O)n(-c2ccccc2)n1C (centres undefined)	i	i	i	i	i	1.03
CC1(c2ccc(OC(F)F)cc2)NC(=O)N(CC(=O)Nc2ccccc2)C1=O (centres undefined)	i	28.7*	i	i	i	2.35
O=C(CCc1nnc(CCCCc2ccccc2)o1)N(CCO)Cc1ccccc1	i	i	i	i	i	1.67
